Measurements taken from ChEMBL document CHEMBL1124949, “4-(1,2,5,6-Tetrahydro-1-alkyl-3-pyridinyl)-2-thiazolamines: a novel class of compounds with central dopamine agonist properties” (J Med Chem, 1990).
Calls of active or inactive are those of the source. The calls are words filed in the database; no cut-off is given here.

What was measured:
D(2) dopamine receptor [1] = molecular target: T1, D(2) dopamine receptor (Rattus norvegicus, UniProt P61169); assay: Inhibition of [3H]N-propylnorapomorphine binding to Dopamine receptor D2 of rat striatal membranes; type: cell membranes, Membrane
T1 sequence (P61169 whole entry): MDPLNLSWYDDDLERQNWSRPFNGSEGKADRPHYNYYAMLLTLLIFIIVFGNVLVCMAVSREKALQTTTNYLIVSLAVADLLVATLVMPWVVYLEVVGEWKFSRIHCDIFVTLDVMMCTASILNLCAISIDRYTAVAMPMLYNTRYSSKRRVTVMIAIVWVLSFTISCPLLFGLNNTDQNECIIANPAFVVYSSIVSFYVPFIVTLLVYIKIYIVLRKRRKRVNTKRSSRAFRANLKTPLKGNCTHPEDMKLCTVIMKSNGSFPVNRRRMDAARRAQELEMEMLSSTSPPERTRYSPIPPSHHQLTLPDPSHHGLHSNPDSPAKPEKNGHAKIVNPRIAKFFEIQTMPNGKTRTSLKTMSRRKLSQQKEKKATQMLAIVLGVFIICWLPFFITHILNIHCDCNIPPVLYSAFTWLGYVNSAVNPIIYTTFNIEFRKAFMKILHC

Rattus norvegicus [2] = assay: Decrease of DOPA formation effected by 30 mg/kg administered intraperitoneally in the striatum of GBL-treated rats; type: functional; conditions: ip, route intraperitoneal
In short: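 Male Long-Evans rats dosed ip 1 h before sacrifice. GBL 750 mg/kg ip given 30 min and NSD 1015 100 mg/kg ip given 25 min before sacrifice. Striatal DOPA measured by HPLC with electrochemical detection. Decrease in DOPA formation at 30 mg/kg ip, n = 4 or 5.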

Rattus norvegicus [3] = assay: Inhibition of locomotor activity was determined after oral administration in rat; type: functional
In short: (§1)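 Spontaneous exploratory locomotor activity was scored, with motor coordination (ataxia) checked in the same test. ED50 came from four to six doses, with 5–12 animals per dose.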

D(2) dopamine receptor [4] = molecular target: T1, D(2) dopamine receptor; assay: Inhibition of [3H]haloperidol binding for Dopamine receptor D2 in rat striatal membranes.; type: cell membranes, Membrane
Rattus norvegicus [5] = assay: Reversal of reserpine-induced depression in rat after subcutaneous administration; type: functional
In short: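 Rats were pretreated with reserpine 5 mg/kg 24 h before testing, then given drug sc. Locomotor activity was recorded for 30 min starting immediately after dosing.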

Mus musculus = assay: Inhibition of locomotor activity was determined after intraperitoneal administration in mouse; type: functional; conditions: ip; in short: as §1
D(2) dopamine receptor [6] = molecular target: T1, D(2) dopamine receptor; assay: Inhibition of [3H]haloperidol binding for Dopamine receptor D2 in rat striatal membranes. (25% inhibition at 10 e-6 M); type: cell membranes, Membrane
D(1A) dopamine receptor = D(1A) dopamine receptor (Rattus norvegicus, UniProt P18901); assay: Inhibition of binding of [3H]SCH-23390 to Dopamine receptor D1 was determined
Chain of D(1A) dopamine receptor (P18901 whole entry): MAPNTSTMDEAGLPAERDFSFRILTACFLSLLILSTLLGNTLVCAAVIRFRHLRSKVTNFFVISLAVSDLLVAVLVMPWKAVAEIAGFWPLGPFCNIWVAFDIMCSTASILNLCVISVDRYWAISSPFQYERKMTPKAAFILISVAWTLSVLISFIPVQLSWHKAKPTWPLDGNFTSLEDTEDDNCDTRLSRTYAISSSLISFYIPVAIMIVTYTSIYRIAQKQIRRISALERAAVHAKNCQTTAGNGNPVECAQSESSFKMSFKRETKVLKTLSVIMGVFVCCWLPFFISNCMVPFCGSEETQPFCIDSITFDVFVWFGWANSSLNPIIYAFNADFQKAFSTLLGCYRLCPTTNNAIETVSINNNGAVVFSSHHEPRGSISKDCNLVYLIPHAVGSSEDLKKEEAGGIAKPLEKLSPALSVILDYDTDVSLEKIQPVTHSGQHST
In short: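 D1 binding was displaced from [3H]SCH23390. IC50 was fitted by nonlinear regression from four or five concentrations.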

Rattus norvegicus [7] = assay: Reversal of 6-hydroxydopamine induced depression in lesioned rats was determined after dosing for a period of 30 minutes; type: functional; conditions: 0.5 h
In short: (§2)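 Rats received 6-OHDA 200 μg icv plus pargyline 50 mg/kg ip and desmethylimipramine 25 mg/kg ip at least 1 month earlier, giving about 90% brain DA depletion. Drug was given sc and locomotion recorded for 30 min from dosing. ED200 is the dose doubling activity versus unlesioned controls, estimated from three or four doses with six animals per dose.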

Rattus norvegicus [8] = assay: Percent of rats showing stereotyped behavior at the dose at 3 mg/kg dose level; type: functional
Rattus norvegicus [9] = assay: Inhibition of locomotor activity was determined after oral administration in rat(50% inhibition at 3 mg/kg); type: functional
Rattus norvegicus [10] = assay: Percent inhibition of dopamine neuronal firing in substantia nigra of anesthetized rats after (ip) administration at 2.5 mg/kg; type: functional
D(2) dopamine receptor [11] = molecular target: T1, D(2) dopamine receptor; assay: Inhibition of [3H]haloperidol binding for Dopamine receptor D2 in rat striatal membranes. (36%inhibition at 10 e-6 M); type: cell membranes, Membrane
D(2) dopamine receptor [12] = molecular target: T1, D(2) dopamine receptor; assay: Inhibition of [3H]haloperidol binding for Dopamine receptor D2 in rat striatal membranes. (41% inhibition at 10 e-6 M); type: cell membranes, Membrane
Rattus norvegicus [13] = assay: Inhibition of locomotor activity was determined after oral administration at a dose of 1 mg/kg in rat; type: functional
Rattus norvegicus [14] = assay: Reversal of 6-hydroxydopamine induced depression in lesioned rats after dosing for a period of 30 minutes; type: functional; conditions: 0.5 h; in short: as §2
Rattus norvegicus [15] = assay: Percent of animals showing stereotyped behavior in rats at 3 mg/kg; type: functional
Rattus norvegicus [16] = assay: Inhibition of locomotor activity was determined after (sc) administration in rat (40% inhibition was determined at 3 mg/kg); type: functional, organism-based; set-up: dose 3 mg/kg
Rattus norvegicus [17] = assay: Decrease of DOPA formation effected by 30 mg/kg administered intraperitoneally in the striatum of GBL-treated rats; conditions: at 30 mg/kg
Rattus norvegicus [18] = assay: Percent inhibition of dopamine neuronal firing in substantia nigra of anesthetized rats after (ip) administration at 2.5 mg/kg
Rattus norvegicus [19] = assay: Percent of animals showing stereotyped behavior in rats at the dose 0.3 mg/kg; type: functional
D(2) dopamine receptor [20] = molecular target: T1, D(2) dopamine receptor; assay: Inhibition of [3H]haloperidol binding for Dopamine receptor D2 in rat striatal membranes. (2% inhibition at 10 e-6 M); type: cell membranes, Membrane
D(2) dopamine receptor [21] = molecular target: T1, D(2) dopamine receptor; assay: Inhibition of [3H]haloperidol binding for Dopamine receptor D2 in rat striatal membranes. (15% inhibition at 10 e-6 M); type: cell membranes, Membrane
[22] = Rattus norvegicus, sc, read-out: ED50

Row | Structure (SMILES) | IC50 (D(2) dopamine receptor [1]) | IC50 (D(2) dopamine receptor [4]) | ED50 (Rattus norvegicus [3]) | ED50 (Rattus norvegicus [5]; [22]) | also measured
1 | CCCCN1CCC=C(c2csc(NC)n2)C1.Cl.Cl |  |  | 16.7 mg/kg |  | ED50 (Mus musculus): 4.4 mg/kg; IC50 (D(2) dopamine receptor [6]): > 1000 nM
2 | CCCN1CCCC(c2cccc(O)c2)C1 (racemic) |  |  | 3 mg/kg | 30 mg/kg | 
3 | Cl.Cl.Nc1nc(C2=CCCN(CCc3ccccc3)C2)cs1 | 911 nM | 1080 nM | 33.6 mg/kg | 5.8 mg/kg | 
4 | CCCN1CCC=C(c2csc(C)n2)C1.Cl.Cl |  |  |  |  | IC50 (D(2) dopamine receptor [12]): > 1000 nM; ED50 (Mus musculus): > 30 mg/kg
5 | C=CCN1CCC=C(c2csc(N)n2)C1 | 257 nM | 440 nM |  | 8.7 mg/kg | IC50 (D(1A) dopamine receptor): > 50000 nM; inhibition in vivo at 30 mg/kg (Rattus norvegicus [2]): 100%; inhibition in vivo at 1 mg/kg (Rattus norvegicus [13]): 30%; ED200 (Rattus norvegicus [14]): 0.3 mg/kg; ED50 (Mus musculus): 2.8 mg/kg; inhibition in vivo at 2.5 mg/kg (Rattus norvegicus [10]): 100%; Animals (Rattus norvegicus [15]): 100%
6 | CCCN1CCC=C(c2csc(NC)n2)C1 | > 10000 nM |  |  |  | IC50 (D(2) dopamine receptor [6]): > 1000 nM
7 | CCCN1CCCC(c2cccc(O)c2)C1 (stereo unspecified) [listing 1 of 2 here] |  |  |  |  | ED50 (Rattus norvegicus [5]): 30 mg/kg
8 | CCCN1CCCC(c2cccc(O)c2)C1 (stereo unspecified) [listing 2 of 2 here] |  |  |  |  | ED50 (Rattus norvegicus [16]): inactive
9 | CCCCCCCN1CCC=C(c2csc(N)n2)C1.Cl.Cl | 5130 nM | 2170 nM | > 30 mg/kg | > 30 mg/kg | 
10 | CN1CCC=C(c2csc(N)n2)C1.Cl.Cl |  | 1040 nM | inactive | > 30 mg/kg | inhibition (Rattus norvegicus [17]): 100%; inhibition (Rattus norvegicus [18]): 100%
11 | CN1CCc2cccc3c2[C@H]1Cc1ccc(O)c(O)c1-3 [APOMORPHINE] |  |  |  | 0.1 mg/kg | Animals (Rattus norvegicus [19]): 100%
12 | CCCN1CCC=C(c2cnc(N)s2)C1 |  |  |  |  | ED50 (Mus musculus): 19.1 mg/kg; IC50 (D(2) dopamine receptor [20]): > 1000 nM
13 | CCCN1CCCC(c2csc(N)n2)C1.Cl.Cl (stereo unspecified) |  |  | 18.9 mg/kg |  | inhibition in vivo at 30 mg/kg (Rattus norvegicus [2]): 55%; IC50 (D(2) dopamine receptor [21]): > 1000 nM

Further lines, with some results ahead:

Row | IC50 (D(2) dopamine receptor [1]) | IC50 (D(2) dopamine receptor [4]) | Structure (SMILES) | ED50 (Rattus norvegicus [3]) | ED50 (Rattus norvegicus [5]; [22]) | also measured
14 | 6400 nM | 1850 nM | Br.Br.CCCCCN1CCC=C(c2csc(N)n2)C1 | 15.6 mg/kg | > 30 mg/kg | inhibition in vivo at 30 mg/kg (Rattus norvegicus [2]): 0%; ED50 (Mus musculus): 4.1 mg/kg
15 | 596 nM | 958 nM | CCCN1CCC=C(c2csc(N)n2)C1 |  | > 30 mg/kg | IC50 (D(1A) dopamine receptor): > 50000 nM; ED200 (Rattus norvegicus [7]): 0.4 mg/kg; Animals (Rattus norvegicus [8]): 100%; inhibition in vivo at 30 mg/kg (Rattus norvegicus [2]): 100%; ED50 at 3 mg/kg (Rattus norvegicus [9]): 3 mg/kg; inhibition in vivo at 2.5 mg/kg (Rattus norvegicus [10]): 100%
16 | 5330 nM |  | CCCCCCN1CCC=C(c2csc(N)n2)C1.Cl.Cl |  | > 30 mg/kg | IC50 (D(2) dopamine receptor [11]): > 1000 nM
17 | 3980 nM | 2120 nM | CCCCN1CCC=C(c2csc(N)n2)C1.Cl.Cl | 5.4 mg/kg | > 30 mg/kg | inhibition in vivo at 30 mg/kg (Rattus norvegicus [2]): 0%; inhibition in vivo at 2.5 mg/kg (Rattus norvegicus [10]): 0%
18 | 411 nM | 945 nM | CCN1CCC=C(c2csc(N)n2)C1 | inactive | > 30 mg/kg | inhibition (Rattus norvegicus [17]): 92%; inhibition (Rattus norvegicus [18]): 96%
